# Data published in ChEMBL document CHEMBL5705892, “MK-2206, an allosteric Akt inhibitor, enhances antitumor efficacy by standard chemotherapeutic agents or molecular targeted drugs in vitro and in vivo” (Mol Cancer Ther, 2010).
# Active and inactive are the calls of the source. No cut-off for these calls is given here.
# Tests used:
# [1] = system: HCC1954; experiment: Synergistic antiproliferative activity against human HCC1954 cells assessed as combination index at ED75 treated 24 hrs prior to lapatinib and measured after 72 hrs by celltiter-glo assay; type: functional; settings: time 96 hrs
# [2] = system: MDA-MB-453; experiment: Synergistic antiproliferative activity against human MDA-MB-453 cells assessed as combination index at ED90 measured after 72 hrs in presence of docetaxel by celltiter-glo assay; type: functional
# In short: (§1)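 Cells grown in RPMI 1640 with 10% heat-inactivated FBS at 37°C, 5% CO₂. Seeded at 2 to 3 × 10³ per well; drugs added 24 h later. […] Viability read as cellular ATP by CellTiter-Glo. CI calculated by Chou–Talalay from median-effect plots at ED50, ED75 and ED90.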
# [3] = system: HCC70; experiment: Synergistic antiproliferative activity against human HCC70 cells assessed as combination index at ED90 measured after 72 hrs in presence of lapatinib by celltiter-glo assay; type: functional; in short: as §1
# [4] = system: HCC1954; experiment: Antiproliferative activity against human HCC1954 cells assessed as reduction in cell proliferation measured after 72 hrs by celltiter-glo assay; type: functional, cell-based; settings: HCC1954, 72 h
# In short: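 Cells in RPMI 1640 with 10% heat-inactivated FBS at 37°C and 5% CO₂ were seeded at 2 to 3 × 10³ per well. […] Growth was read as cellular ATP by CellTiter-Glo.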
# [5] = system: A2780; experiment: Cell cycle arrest in human A2780 cells assessed as increase in accumulation of cells at sub-G1 phase measured after 72 hrs in presence of camptothecin by propidium iodide staining based flow cytometry; type: functional
# [6] = Toxicity in human NCI-H460 cells xenografted CD1 nude mouse assessed as body weight loss at 120 mg/kg, po administered 3 times per week for 2 weeks in presence of carboplatin measured during compound dosing relative to control; type: organism-based; settings: in vivo, 336 h
# In short: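 Female CD1-nude mice with s.c. NCI-H460 tumours (50% Matrigel/50% PBS), randomized at mean 0.2 cm³, n=5/group, dosing from 12 d post-implant. Body weight monitored against vehicle-only controls.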
# [7] = Toxicity in human NCI-H292 cells xenografted CD-1 mouse assessed as weight loss at 360 mg/kg, po administered once a week for 2 weeks starting 2 hrs post-erlotinib treatment and measured on day 16; type: organism-based; settings: in vivo, 384 h, time 16 day
# In short: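 Female CD1-nude mice bearing s.c. NCI-H292 tumours (cells in 50% Matrigel/50% PBS, left flank), randomized at mean 0.2 cm³, n=5/group. Body weight monitored; treatment period ended day 16.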
# [8] = system: HCC70; experiment: Synergistic antiproliferative activity against human HCC70 cells assessed as combination index at ED90 measured after 72 hrs in presence of docetaxel by celltiter-glo assay; type: functional; in short: as §1
# [9] = Toxicity in human NCI-H292 cells xenografted CD-1 mouse assessed as death at 360 mg/kg, po administered once a week for 2 weeks starting 2 hrs post-erlotinib treatment and measured during compound dosing; type: organism-based; settings: in vivo, 336 h
# In short: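 NCI-H292 cells in 50% Matrigel/PBS injected s.c. into flank of female CD1-nude mice; dosing began after 2 wk at mean tumour 0.2 cm³, n = 5/group. […] Body weight and signs monitored; treatment ended day 16.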
# [10] = system: NCI-H441; experiment: Synergistic antiproliferative activity against human NCI-H441 cells assessed as combination index at ED25 to ED90 measured after 72 hrs in presence of gemcitabine by celltiter-glo assay; type: functional
# [11] = system: A2780; experiment: Cell cycle arrest in human A2780 cells assessed as increase in accumulation of cells at sub-G1 phase measured after 72 hrs in presence of gemcitabine by propidium iodide staining based flow cytometry; type: functional
# [12] = Toxicity in human NCI-H460 cells xenografted CD1 nude mouse assessed as body weight loss at 120 mg/kg, po administered 3 times per week for 2 weeks measured on day 14 to 16 in presence of carboplatin; type: organism-based; settings: in vivo, 336 h, time 14-16 day
# In short: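 NCI-H460 cells in 50% Matrigel/PBS injected s.c. into flank of CD1-nude mice; randomized at mean tumour 0.2 cm³ (n = 5). MK-2206 in 30% Captisol, 120 mg/kg p.o. days 0, 2, 4, 7, 9, 11. Carboplatin 50 mg/kg i.v. in saline days 0 and 7 (from day 12 after implant), or gemcitabine 100 mg/kg i.v. in saline days 0 and 7 (from day 8). Body weight monitored.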
# [13] = system: NCI-H1703; experiment: Synergistic antiproliferative activity against human NCI-H1703 cells assessed as combination index at ED25 to ED90 measured after 72 hrs in presence of gemcitabine by celltiter-glo assay; type: functional
# [14] = system: SK-OV-3; experiment: Synergistic antiproliferative activity against human SK-OV-3 cells assessed as combination index at ED75 measured after 96 hrs in presence of lapatinib by celltiter-glo assay; type: functional
# [15] = system: BT-474; experiment: Synergistic antiproliferative activity against docetaxel pretreated human BT-474 cells assessed as combination index at ED50 measured after 72 hrs by celltiter-glo assay; type: functional
# [16] = system: NCI-H1703; experiment: Induction of apoptosis in human NCI-H1703 cells assessed as fold induction of capsase-3/7 activity measured after 24 to 48 hrs in presence of carboplatin by caspase-glo 3/7 assay; type: functional; settings: time 24-48 hrs
# [17] = system: MDA-MB-468; experiment: Synergistic antiproliferative activity against human MDA-MB-468 cells assessed as combination index at ED50 measured after 72 hrs in presence of lapatinib by celltiter-glo assay; type: functional; in short: as §1
# [18] = system: MDA-MB-468; experiment: Synergistic antiproliferative activity against human MDA-MB-468 cells assessed as combination index at ED75 measured after 72 hrs in presence of lapatinib by celltiter-glo assay; type: functional
# [19] = system: MDA-MB-468; experiment: Synergistic antiproliferative activity against human MDA-MB-468 cells assessed as combination index at ED50 treated 24 hrs prior to lapatinib and measured after 72 hrs by celltiter-glo assay; type: functional; settings: time 96 hrs
# [20] = system: NCI-H460; experiment: Antitumor activity against human NCI-H460 cells xenografted in CD1 nude mouse assessed as reduction in tumor volume at 120 mg/kg, po administered 3 times per week for 2 weeks in presence of gemcitabine by caliper method; type: functional, organism-based
# In short: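 NCI-H460 cells were injected s.c. in Matrigel/PBS into CD1-nude mice (female in the carboplatin study). Mice were randomized at 0.2 cm³, n = 5. Carboplatin was given at 50 mg/kg or gemcitabine at 100 mg/kg, i.v. in saline, on days 0 and 7. MK-2206 (30% Captisol) was given at 120 mg/kg po on days 0, 2, 4, 7, 9, 11. Tumors measured by caliper twice weekly.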
# [21] = Toxicity in human PC-3 cells xenografted CD1 nude mouse assessed as body weight loss at 120 mg/kg, po administered 3 times per week for 2 weeks starting 24 hrs post docetaxel treatment and measured during compound dosing relative to control; type: organism-based; settings: in vivo, 336 h
# In short: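 Male CD1-nude mice with s.c. PC-3 tumours (50% Matrigel/50% PBS, left flank), randomized at mean 0.2 cm³, n=5/group, treated from 25 d post-implant. Body weight monitored versus vehicle-only controls.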
# [22] = system: NCI-H460; experiment: Synergistic antiproliferative activity against human NCI-H460 cells assessed as combination index at ED25 to ED90 measured after 72 hrs in presence of gemcitabine by celltiter-glo assay; type: functional
# [23] = system: SK-OV-3; experiment: Synergistic antiproliferative activity against human SK-OV-3 cells assessed as combination index at ED50 measured after 72 hrs in presence of lapatinib by celltiter-glo assay; type: functional
smiles,measurement,setting,value
Cl.NC1(c2ccc(-c3nc4ccn5c(=O)[nH]nc5c4cc3-c3ccccc3)cc2)CCC1,CI75,[1],0.18
same,CI90,[2],0.3
same,CI90,[3],0.2
same,IC50,[4],2900 nM
same,Activity,[5],Dose-Dependent Effect
same,Activity,[6],7%
same,Activity,[7],Non-Toxic
same,CI90,[8],0.5
same,Activity,[9],Non-Toxic
same,CI,[10],0.37
same,Activity,[11],Dose-Dependent Effect
same,Activity,[12],Non-Toxic
same,CI,[13],0.43
same,CI75,[14],0.18
same,CI50,[15],0.8
same,fold change (FC),[16],1.3
same,CI50,[17],0.42
same,CI75,[18],0.25
same,CI50,[19],0.18
same,Activity,[20],Active
same,Activity,[21],9%
same,CI,[22],0.33
same,CI50,[23],0.07
